Apaf-1 act: activators of human Apaf-1 apoptosome. O14727. Apaf-1 apoptosome caspase-3 activation, DEVD-Rh110 fluorescence; hits give low values. 330,000 compounds, 0.31% hits. activity change, negative = activation, % at 20 µM. AID 489031;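 active = activity change at or below -40% at 20 µM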
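Schedule: 30 min preincubation, 50 min reaction, room temperature / System: biochemical Apaf-1 apoptosome reconstitution / Medium: 20 mM HEPES pH 7.5 with CHAPS, BSA / Evaluation: Caspase-3 cleavage activity downstream of Apaf-1 activation / Detection: Caspase-3-released Rh110 fluorescence, 540 nm emission, 480 nm excitation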
Rh110 interf act: interferes with Rh110 fluorescence, flagging false Apaf-1 activators; shares compounds with Apaf-1 act; Rh110 fluorescence interference, quenched caspase reaction, Ex480/Em540; fluorescence interference (activity change), % at 20 µM, hits read low; 980 tested, under 10 active; AID 504616;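 active = mean activity change at or below -40% when tested at 20 µM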
Apaf-1 act conf: Apaf-1 (human) activation, single-dose confirmed; AID 504617; 980 compounds, 5% hits; activity change, negative = activation, % at 20 µM; shares compounds with Apaf-1 act; reconstituted apoptosome caspase-3 activity, DEVD-Rh110 fluorescence; hits give low values;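 active = mean activity change at or below -40%, meaning activation of 40% or more, at 20 µM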
* marks the source's active call; other numbers are inactive results. Not all results are given here.

For CC(C)N(Cc1cc2ccccc2[nH]c1=O)C(=O)C1CCCCC1 the results were Apaf-1 act 57.
Screening COc1ccc(CC(=O)Nc2ccc(S(=O)(=O)Nc3onc(C)c3C)cc2)cc1OC returned Apaf-1 act -91*, Rh110 interf act 0 and Apaf-1 act conf 12.
`O=[N+]([O-])c1cccc(C2(O)COc3ccccc3O2)c1` (centres undefined) gave Apaf-1 act -83*, Rh110 interf act 5 and Apaf-1 act conf 11.
`CC(=O)c1c(-c2ccccc2)c2cc(Cl)ccc2[nH]c1=O` gave Apaf-1 act -49*, Rh110 interf act -2 and Apaf-1 act conf 8.
Cc1nc2sccn2c(=O)c1CCN1CCC(=C(c2ccc(F)cc2)c2ccc(F)cc2)CC1 was read as Apaf-1 act 42.
For CCOC(=O)c1c2c(n(C)c1COC)C(=O)C(=O)c1ccc(Br)cc1-2 the results were Apaf-1 act 97.
Screening COc1ccc(NC(=O)c2c[nH]n3c(=O)cc(C4CCN(C(=O)OC(C)(C)C)CC4)nc23)cc1Cl returned Apaf-1 act 42.
For CN(C)CCCNC(=O)C[C@H]1C[C@H](C(=O)N2CCCCC2)[C@@]2(CCc3ccccc3)c3[nH]c4cc(-c5ccco5)ccc4c3CCN2C1=O the results were Apaf-1 act 72.
`CSc1ccccc1NC(=O)CN(C)C(=O)c1ccc2c(c1)OCCO2` gave Apaf-1 act -74*, Rh110 interf act 7 and Apaf-1 act conf 5.
For CCc1cc2c(nc1CC)CCN(CC/C(C)=N/OC[C@H]1O[C@H](c3ccccc3)C=C[C@@H]1Oc1ccc(OC)cc1)C2 the results were Apaf-1 act 43.
Screening Cc1cccc(C)c1NC(=O)c1sc(Cl)nc1C returned Apaf-1 act -201*, Rh110 interf act 10 and Apaf-1 act conf 11.
`COc1ccc(-c2noc(-c3ccccc3C(=O)NCc3ccco3)n2)cc1OC` gave Apaf-1 act -324*, Rh110 interf act 4 and Apaf-1 act conf -4.
For O=C1C=C(c2ccc(OC(F)(F)F)cc2)C[C@@H](c2ccc(F)cc2)C1 the results were Apaf-1 act 54.
For Cc1ccc(N2C(=O)[C@@H]3[C@H](C2=O)C2c4ccccc4C=CN2[C@@H]3C(=O)c2ccco2)c(C)c1 (some centres undefined) the results were Apaf-1 act 87.
For Cc1c(C(=O)N(C)CCOc2ccccc2)oc2c(Cl)cccc12 the results were Apaf-1 act 45.
For CCOC(=O)c1nn(-c2ccccc2C)c(=O)c2c(N)scc12 the results were Apaf-1 act 47.
For CC(=O)OCCCNc1cc(SCc2ccco2)c2nonc2c1[N+](=O)[O-] the results were Apaf-1 act 74.
`CC(C)N(C(=O)[C@H]1C[C@H](CC(=O)NCCCN(C)C)C(=O)N2CCc3c([nH]c4cc(-c5ccco5)ccc34)[C@]12C)C(C)C` gave Apaf-1 act 52.
Cn1c2c(c(=O)n(C)c1=O)CN(CCCN1CCOCC1)CN2 was read as Apaf-1 act -59*, Rh110 interf act 7 and Apaf-1 act conf 2.
`COc1ccc(-c2sc3ccccc3c2-c2ccc(OCCN3CCCCC3)cc2)cc1` gave Apaf-1 act 55.
For CCc1nn(CCCC(=O)NCc2ccccc2Br)c(=O)c2cc3occc3n12 the results were Apaf-1 act 46.
Screening O=C(CSc1ncnc2ccccc12)Nc1cccc(S(=O)(=O)N2CCCC2)c1 returned Apaf-1 act -43*, Rh110 interf act 2 and Apaf-1 act conf 1.
Oc1c(Br)cc(Br)cc1C=Nc1cccnc1 was read as Apaf-1 act 79.
COc1ccc(C(CNC(=O)C2CC(=O)N(Cc3ccccc3)C2)N2CCCC2)cc1 (centres undefined) was read as Apaf-1 act 61.
Screening CC1(C)N([O-])c2cc([N+](=O)[O-])ccc2[N+]1=O returned Apaf-1 act 66.
For N#C/C(=C/c1ccc(N2CCOCC2)o1)c1ccc(Br)cc1 the results were Apaf-1 act -109*, Rh110 interf act -2 and Apaf-1 act conf 19.
For O=C(c1ccc2ncsc2c1)N1CCCC(C(F)(F)F)C1 (centres undefined) the results were Apaf-1 act 42.
COc1cccc(CN(C)C(=O)c2ccc(C)c(S(=O)(=O)N3CCCCC3)c2)c1 was read as Apaf-1 act 40.
c1nc(NCC2(N3CCOCC3)CCCCC2)c2ccsc2n1 was read as Apaf-1 act -313*, Rh110 interf act 7 and Apaf-1 act conf 15.
Screening COc1ccc(N2C(=O)[C@@H]3[C@H](C2=O)[C@H]2c4ccccc4C=CN2[C@@H]3C(=O)Nc2ccccc2)cc1 returned Apaf-1 act 67.
Screening CCCCCc1cc(=O)oc2c(C(CCN3CCCC(C)C3)c3ccc4c(c3)OCO4)c(OC)cc(OC)c12 (centres undefined) returned Apaf-1 act 66.
Cc1ccc(S(=O)(=O)N2CCN(c3nc(CN4CCCC4)nc4sc(C)c(C)c34)CC2)cc1 was read as Apaf-1 act 48.
Screening CC1(C(=O)NCc2ccccn2)C=CCN1C(=O)c1ccccc1 (centres undefined) returned Apaf-1 act -273*, Rh110 interf act 6 and Apaf-1 act conf -4.
Screening NC1=NC[C@H](Cc2ccccc2)N1CCc1cc(C(F)(F)F)cc(C(F)(F)F)c1 returned Apaf-1 act 54.
`CC(C)c1ccc(/C=N/Nc2cc(N3CCOCC3)nc(N3CCOCC3)n2)cc1` gave Apaf-1 act 62.
CC(C)=CCC/C(C)=C/CNC(=O)C[C@H]1C[C@H](C(=O)N2CCOCC2)[C@@]2(C)c3[nH]c4ccc(Cl)cc4c3CCN2C1=O was read as Apaf-1 act 42.
For CC1=NN(c2ccc(Cl)cc2)C(=O)C1C(c1cccc(O)c1)c1c(C)[nH]n(-c2ccc(Cl)cc2)c1=O (centres undefined) the results were Apaf-1 act 85.
`Cc1ccc(-n2nc(C)c3c2OC(N)=C(C#N)C3c2ccoc2)cc1` (centres undefined) gave Apaf-1 act 81.
COc1ccc(NC(=O)CC2Nc3cccc4cccc(c34)NC2=O)cc1 (centres undefined) was read as Apaf-1 act 94.
For COc1ccc(-c2sc3ccccc3c2-c2ccc(OCCN(C)C)cc2)cc1 the results were Apaf-1 act 77.
`c1ccc(C2(CN3CCNC[C@H]3Cc3cccc4ccccc34)CC2)cc1` gave Apaf-1 act 53.
Screening C/C(=C\C(=S)Nc1ccccc1)Nc1ccc2ccccc2c1 returned Apaf-1 act 41.
`CN1Cc2c(N3CCOCC3)nc3sc(C(=O)c4ccc(Br)cc4)c(N)c3c2CC1(C)C` gave Apaf-1 act 56.
`COc1ccc(CN=Cc2[nH]c3ccc(Br)c(Cl)c3c2O)cc1` gave Apaf-1 act 45.
For Cc1[nH]c(=O)[nH]c(=O)c1CSCC(=O)OCC(=O)c1ccc(Br)cc1 the results were Apaf-1 act -139*, Rh110 interf act -3 and Apaf-1 act conf 15.
For COc1ccc2sc3ccccc3c(=O)c2c1 the results were Apaf-1 act -77*, Rh110 interf act 1 and Apaf-1 act conf 16.
